{"source": "ChEMBL document CHEMBL4049460", "about": "“Trisubstituted Imidazoles with a Rigidized Hinge Binding Motif Act As Single Digit nM Inhibitors of Clinically Relevant EGFR L858R/T790M and L858R/T790M/C797S Mutants: An Example of Target Hopping” (J Med Chem, 2017)", "key": {"[1]": {"biological_target": "Epidermal growth factor receptor (Homo sapiens, UniProt P00533, L858R/T790M)", "test": "Binding affinity to human EGFR L858R/T790M double mutant (669 to 1011 residues) expressed in mammalian system incubated for 1 hr", "summary_of_the_method": "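Competition binding of inhibitor against an immobilized active-site-directed ligand; Kd read out. Compound and kinase combined and equilibrated for 1 h without dilution (study arm C).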"}, "[2]": {"test_system": "Epidermal growth factor receptor (Homo sapiens), P00533 [G719S]", "test": "(§1) Inhibition of recombinant human N-terminally GST-His6 tagged EGFR G719S mutant (H672 to A1210 residues) C-terminal fragment harboring 3C cleavage site expressed in Baculovirus infected Sf9 cells assessed as residual activity at 1 uM in presence of [33-gamma]-ATP after 60 mins by scintillation counting method relative to control"}, "[3]": {"biological_target": "T1, Mitogen-activated protein kinase 14 (Homo sapiens, UniProt Q16539)", "T1 sequence (Q16539 whole entry, the tested form may be a part)": "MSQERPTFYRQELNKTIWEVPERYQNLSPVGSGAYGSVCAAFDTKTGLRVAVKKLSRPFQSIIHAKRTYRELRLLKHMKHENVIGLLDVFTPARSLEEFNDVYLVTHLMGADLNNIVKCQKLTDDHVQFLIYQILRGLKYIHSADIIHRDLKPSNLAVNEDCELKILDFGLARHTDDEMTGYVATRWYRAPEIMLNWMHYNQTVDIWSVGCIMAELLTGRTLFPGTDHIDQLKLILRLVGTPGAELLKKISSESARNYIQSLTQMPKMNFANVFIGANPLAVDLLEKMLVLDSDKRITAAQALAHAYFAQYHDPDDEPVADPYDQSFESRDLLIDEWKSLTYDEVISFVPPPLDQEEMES", "test": "Inhibition of recombinant full-length human p38alpha MAPK (M1 to S360 residues) expressed in Escherichia coli at 1 uM in presence of [33-gamma]-ATP after 60 mins by scintillation counting method"}, "[4]": {"biological_target": "Serine/threonine-protein kinase 25 (Homo sapiens) (UniProt O00506)", "test": "Inhibition of STK25 (unknown origin) assessed as residual activity at 1 uM in presence of [33-gamma]-ATP after 60 mins by scintillation counting method relative to control"}, "Homo sapiens [5]": {"species_on_record": "Homo sapiens", "test": "as §1, with “del 747-752/P753S” for “G719S”"}, "Homo sapiens [6]": {"species_on_record": "Homo sapiens", "test": "Selectivity ratio of IC50 for EGFR L858R/T790M double mutant (unknown origin) to IC50 for wild-type EGFR (unknown origin)"}, "[7]": {"biological_target": "Epidermal growth factor receptor (Homo sapiens, UniProt P00533, T790M/C797S/L858R)", "test": "Inhibition of recombinant human N-terminally GST-tagged EGFR L858R/T790M/C797S triple mutant expressed in baculovirus in Sf9 insect cells preincubated for 20 mins followed by addition of [33P]-ATP measured after 2 hrs by filter-binding method"}, "[8]": {"biological_target": "Misshapen-like kinase 1 (Homo sapiens) (UniProt Q8N4C8)", "sequence (Q8N4C8 whole entry, looked up, the tested form may be a part)": "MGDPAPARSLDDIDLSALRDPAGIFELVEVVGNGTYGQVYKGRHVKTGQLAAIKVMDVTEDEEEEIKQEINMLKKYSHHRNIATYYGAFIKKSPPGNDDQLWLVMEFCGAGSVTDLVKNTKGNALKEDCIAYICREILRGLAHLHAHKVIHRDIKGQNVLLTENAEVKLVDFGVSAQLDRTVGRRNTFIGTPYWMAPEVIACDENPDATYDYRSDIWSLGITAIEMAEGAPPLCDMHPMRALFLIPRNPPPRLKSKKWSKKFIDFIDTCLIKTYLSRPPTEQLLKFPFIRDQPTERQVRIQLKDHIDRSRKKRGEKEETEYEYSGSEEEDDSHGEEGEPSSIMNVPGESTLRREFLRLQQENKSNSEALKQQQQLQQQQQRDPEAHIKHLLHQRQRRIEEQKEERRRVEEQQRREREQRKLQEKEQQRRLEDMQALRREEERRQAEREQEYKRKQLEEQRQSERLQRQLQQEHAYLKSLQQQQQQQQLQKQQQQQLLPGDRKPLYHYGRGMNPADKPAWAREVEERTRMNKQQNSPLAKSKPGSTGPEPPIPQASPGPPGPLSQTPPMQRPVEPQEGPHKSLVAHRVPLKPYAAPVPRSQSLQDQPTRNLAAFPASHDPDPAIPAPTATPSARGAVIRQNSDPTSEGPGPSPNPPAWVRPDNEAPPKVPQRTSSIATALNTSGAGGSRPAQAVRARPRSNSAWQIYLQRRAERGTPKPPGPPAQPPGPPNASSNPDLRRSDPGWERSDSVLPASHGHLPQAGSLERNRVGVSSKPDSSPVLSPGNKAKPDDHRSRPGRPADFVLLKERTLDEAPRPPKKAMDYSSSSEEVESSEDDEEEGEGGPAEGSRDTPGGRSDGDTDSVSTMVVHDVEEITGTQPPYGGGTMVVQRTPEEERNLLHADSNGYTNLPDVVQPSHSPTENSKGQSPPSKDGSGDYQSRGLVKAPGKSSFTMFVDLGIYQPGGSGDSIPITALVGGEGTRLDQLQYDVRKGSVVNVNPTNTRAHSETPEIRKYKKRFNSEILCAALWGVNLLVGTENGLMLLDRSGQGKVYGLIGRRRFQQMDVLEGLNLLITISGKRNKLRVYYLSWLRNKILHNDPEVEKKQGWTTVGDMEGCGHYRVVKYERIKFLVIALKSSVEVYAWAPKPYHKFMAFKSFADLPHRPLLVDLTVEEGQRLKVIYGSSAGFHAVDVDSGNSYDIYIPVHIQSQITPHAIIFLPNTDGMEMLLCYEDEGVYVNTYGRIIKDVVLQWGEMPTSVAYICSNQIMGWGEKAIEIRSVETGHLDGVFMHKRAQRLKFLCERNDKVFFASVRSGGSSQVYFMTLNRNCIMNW", "test": "Inhibition of recombinant human N-terminally GST-HIS6 tagged MINK1 (M1 to E320 residues) harboring 3C-cleavage site expressed in Baculovirus infected Sf9 cells assessed as residual activity at 1 uM in presence of [33-gamma]-ATP after 60 mins by scintillation counting method relative to control"}, "[9]": {"biological_target": "T1, Mitogen-activated protein kinase 14", "test": "Inhibition of p38alpha MAPK (unknown origin) assessed as decrease in ATF2 phosphorylation at Thr69/71 at 1 uM after 1 hr by ELISA"}, "[10]": {"biological_target": "Receptor tyrosine-protein kinase erbB-2 (Homo sapiens) (UniProt P04626)", "sequence (P04626 whole entry)": "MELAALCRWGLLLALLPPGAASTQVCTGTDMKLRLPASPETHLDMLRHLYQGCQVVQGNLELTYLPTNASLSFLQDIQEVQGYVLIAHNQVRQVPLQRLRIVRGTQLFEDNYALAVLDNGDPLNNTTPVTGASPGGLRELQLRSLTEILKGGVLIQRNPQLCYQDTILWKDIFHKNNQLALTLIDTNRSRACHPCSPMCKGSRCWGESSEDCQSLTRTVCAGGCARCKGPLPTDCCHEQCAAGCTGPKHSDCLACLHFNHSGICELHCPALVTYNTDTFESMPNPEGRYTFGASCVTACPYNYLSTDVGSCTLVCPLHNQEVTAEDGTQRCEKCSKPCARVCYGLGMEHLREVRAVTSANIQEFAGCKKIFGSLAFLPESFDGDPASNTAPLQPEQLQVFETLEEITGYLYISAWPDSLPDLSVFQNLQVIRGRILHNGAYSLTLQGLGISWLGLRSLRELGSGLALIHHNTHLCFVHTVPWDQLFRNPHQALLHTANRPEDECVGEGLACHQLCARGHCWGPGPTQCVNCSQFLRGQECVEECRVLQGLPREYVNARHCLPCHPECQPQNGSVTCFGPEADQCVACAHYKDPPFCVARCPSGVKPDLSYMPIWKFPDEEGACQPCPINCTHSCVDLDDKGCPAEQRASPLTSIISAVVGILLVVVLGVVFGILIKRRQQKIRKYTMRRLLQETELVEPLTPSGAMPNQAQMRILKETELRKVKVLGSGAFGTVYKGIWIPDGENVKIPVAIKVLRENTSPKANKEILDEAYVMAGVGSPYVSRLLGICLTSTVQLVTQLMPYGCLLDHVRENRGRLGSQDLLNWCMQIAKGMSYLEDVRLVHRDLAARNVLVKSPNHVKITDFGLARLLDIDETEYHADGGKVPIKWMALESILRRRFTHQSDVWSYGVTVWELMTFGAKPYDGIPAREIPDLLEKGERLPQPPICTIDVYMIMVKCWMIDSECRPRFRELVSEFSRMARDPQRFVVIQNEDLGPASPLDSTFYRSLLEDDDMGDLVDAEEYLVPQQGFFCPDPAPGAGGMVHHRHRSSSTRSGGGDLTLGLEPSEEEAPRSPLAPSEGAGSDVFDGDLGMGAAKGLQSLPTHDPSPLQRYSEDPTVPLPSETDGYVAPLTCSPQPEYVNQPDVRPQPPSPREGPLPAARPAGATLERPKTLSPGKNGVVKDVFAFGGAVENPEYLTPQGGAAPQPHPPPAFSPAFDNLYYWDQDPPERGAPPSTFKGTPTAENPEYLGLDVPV", "test": "as §1, with “recombinant wild-type” for “recombinant”, “ERBB2 (Q679” for “EGFR G719S mutant (H672”, “V1255” for “A1210”, “thrombin” for “3C”"}, "Homo sapiens [11]": {"species_on_record": "Homo sapiens", "test": "as §1, with “del 747-749/A750P” for “G719S”"}, "[12]": {"biological_target": "Mitogen-activated protein kinase kinase kinase kinase 5 (Homo sapiens) (UniProt Q9Y4K4)", "sequence (Q9Y4K4 whole entry, looked up)": "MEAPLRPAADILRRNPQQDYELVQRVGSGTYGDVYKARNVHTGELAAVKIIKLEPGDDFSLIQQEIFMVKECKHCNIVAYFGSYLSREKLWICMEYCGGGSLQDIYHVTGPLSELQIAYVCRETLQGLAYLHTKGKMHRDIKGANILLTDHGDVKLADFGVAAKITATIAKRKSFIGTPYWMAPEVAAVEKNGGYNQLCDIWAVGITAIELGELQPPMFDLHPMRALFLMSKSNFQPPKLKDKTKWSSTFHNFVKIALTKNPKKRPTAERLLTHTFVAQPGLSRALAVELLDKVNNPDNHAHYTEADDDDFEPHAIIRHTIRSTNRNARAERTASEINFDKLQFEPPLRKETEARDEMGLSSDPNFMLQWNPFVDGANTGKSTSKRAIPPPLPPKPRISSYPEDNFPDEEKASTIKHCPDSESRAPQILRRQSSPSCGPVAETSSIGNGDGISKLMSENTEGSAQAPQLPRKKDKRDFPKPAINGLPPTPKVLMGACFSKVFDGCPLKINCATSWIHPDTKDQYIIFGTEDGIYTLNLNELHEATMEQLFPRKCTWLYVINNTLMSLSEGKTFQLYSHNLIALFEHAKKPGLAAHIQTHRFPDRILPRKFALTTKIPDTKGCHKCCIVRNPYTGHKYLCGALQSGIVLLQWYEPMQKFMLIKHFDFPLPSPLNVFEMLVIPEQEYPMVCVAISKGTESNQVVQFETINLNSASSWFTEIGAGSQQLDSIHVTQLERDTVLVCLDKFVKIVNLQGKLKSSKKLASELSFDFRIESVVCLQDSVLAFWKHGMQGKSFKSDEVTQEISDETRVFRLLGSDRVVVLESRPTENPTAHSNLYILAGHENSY", "test": "Inhibition of MAP4K5 (unknown origin) assessed as residual activity at 1 uM in presence of [33-gamma]-ATP after 60 mins by scintillation counting method relative to control"}, "[13]": {"biological_target": "Mitogen-activated protein kinase 10 (Homo sapiens) (UniProt P53779)", "sequence (P53779 whole entry, the tested form may be a part)": "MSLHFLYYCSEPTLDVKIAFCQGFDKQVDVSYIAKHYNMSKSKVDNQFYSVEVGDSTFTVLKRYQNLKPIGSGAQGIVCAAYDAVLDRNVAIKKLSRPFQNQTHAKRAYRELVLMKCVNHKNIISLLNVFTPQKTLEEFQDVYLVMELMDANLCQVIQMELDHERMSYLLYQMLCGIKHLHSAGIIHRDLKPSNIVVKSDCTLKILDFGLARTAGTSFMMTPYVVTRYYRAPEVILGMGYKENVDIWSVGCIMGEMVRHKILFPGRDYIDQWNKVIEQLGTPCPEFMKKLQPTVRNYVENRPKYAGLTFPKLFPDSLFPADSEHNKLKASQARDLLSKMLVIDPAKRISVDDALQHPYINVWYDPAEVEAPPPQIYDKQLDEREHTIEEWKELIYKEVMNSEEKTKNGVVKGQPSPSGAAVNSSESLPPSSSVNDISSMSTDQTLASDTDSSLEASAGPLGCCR", "test": "Inhibition of recombinant full-length human JNK3 (M1 to R426 residues) expressed in Escherichia coli assessed as residual activity at 1 uM in presence of [33-gamma]-ATP after 60 mins by scintillation counting method relative to control"}, "[14]": {"test": "Solubility of the compound at pH 7.5 by UV-HPLC analysis", "type": "physicochemical", "conditions": "buffer, read-out: solubility", "summary_of_the_method": "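Solubility measured in the kinase assay buffer (pH 7.5); concentration determined by HPLC with UV detection.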"}, "[15]": {"biological_target": "Epidermal growth factor receptor (Homo sapiens, UniProt P00533)", "test": "Ratio of Kd for wild-type human EGFR (669 to 1011 residues) after 1 hr to Kd for wild-type human EGFR (669 to 1011 residues) after 6 hrs", "type": "ADME", "summary_of_the_method": "(§2)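 Kd from competition with an immobilized active-site-directed ligand […]. Ratio compares 1 h compound–kinase equilibration against an arm with 6 h overall equilibration.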"}, "[16]": {"test_system": "Epidermal growth factor receptor (Homo sapiens), P00533 [L861Q]", "test": "as §1, with “L861Q” for “G719S”"}, "[17]": {"biological_target": "Epidermal growth factor receptor (Homo sapiens, UniProt P00533, L858R)", "test": "Binding affinity to human EGFR L858R mutant (669 to 1011 residues) expressed in bacterial system preincubated for 1 hr followed by 30 fold dilution measured after 5 hrs", "summary_of_the_method": "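Competition binding: compound's ability to displace an immobilized, active-site-directed ligand from the kinase, reported as Kd. Compound and kinase were equilibrated 1 h, diluted 30-fold in reaction buffer, then equilibrated a further 5 h before read-out.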"}, "[18]": {"biological_target": "Tyrosine-protein kinase Tec (Homo sapiens) (UniProt P42680)", "sequence (P42680 whole entry)": "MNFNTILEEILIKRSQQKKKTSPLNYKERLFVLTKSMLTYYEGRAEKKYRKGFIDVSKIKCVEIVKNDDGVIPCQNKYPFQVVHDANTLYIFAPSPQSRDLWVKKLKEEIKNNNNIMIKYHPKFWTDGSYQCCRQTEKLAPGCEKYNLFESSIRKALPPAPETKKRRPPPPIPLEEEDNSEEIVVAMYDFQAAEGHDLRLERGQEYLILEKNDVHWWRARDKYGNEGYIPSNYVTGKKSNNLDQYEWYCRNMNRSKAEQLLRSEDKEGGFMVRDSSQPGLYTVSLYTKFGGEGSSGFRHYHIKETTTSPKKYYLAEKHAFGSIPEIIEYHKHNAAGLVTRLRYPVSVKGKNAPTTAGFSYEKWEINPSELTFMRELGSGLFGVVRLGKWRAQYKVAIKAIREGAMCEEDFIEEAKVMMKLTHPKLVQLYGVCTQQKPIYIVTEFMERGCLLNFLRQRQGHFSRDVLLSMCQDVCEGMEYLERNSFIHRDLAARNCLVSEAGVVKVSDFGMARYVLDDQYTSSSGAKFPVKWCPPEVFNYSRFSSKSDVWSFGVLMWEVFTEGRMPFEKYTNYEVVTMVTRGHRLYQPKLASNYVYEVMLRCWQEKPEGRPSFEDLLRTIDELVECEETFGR", "test": "Inhibition of TEC (unknown origin) assessed as residual activity at 1 uM in presence of [33-gamma]-ATP after 60 mins by scintillation counting method relative to control"}, "Homo sapiens [19]": {"species_on_record": "Homo sapiens", "test": "Selectivity ratio of IC50 for p38alpha MAPK (unknown origin) to IC50 for recombinant human GST-tagged EGFR L858R/T790M double mutant cytoplasmic domain expressed in baculovirus expression system"}, "[20]": {"test_system": "Epidermal growth factor receptor (Homo sapiens), P00533 [G719C]", "test": "as §1, with “G719C” for “G719S”"}, "[21]": {"test_system": "Epidermal growth factor receptor (Homo sapiens), P00533 [L858R,T790M]", "test": "Ratio of Kd for human EGFR L858R/T790M double mutant (669 to 1011 residues) after 1 hr to Kd for EGFR L858R/T790M double mutant (669 to 1011 residues) after 6 hrs", "summary_of_the_method": "as §2"}}, "note": "pIC50, pKd: −log10 of the molar value. The source made the active and inactive calls. The rule behind the calls is not given here.", "data": [{"smiles": "C=CC(=O)Nc1cccc(-c2c[nH]c3nccc(-c4[nH]c(CCCO)nc4-c4ccc(F)cc4)c23)c1", "values": [{"measurement": "pKd", "setting": "[1]", "result": 7.89}, {"measurement": "Activity", "setting": "[2]", "result": 22, "unit": "%"}, {"measurement": "inhibition", "setting": "[3]", "result": "Active"}, {"measurement": "Activity", "setting": "[4]", "result": 49, "unit": "%"}, {"measurement": "Activity", "setting": "Homo sapiens [5]", "result": 4, "unit": "%"}, {"measurement": "Ratio IC50", "setting": "Homo sapiens [6]", "result": "> 40"}, {"measurement": "IC50", "setting": "[7]", "result": "Not Active"}, {"measurement": "Activity", "setting": "[8]", "result": 5, "unit": "%"}, {"measurement": "pIC50", "setting": "[9]", "result": 6.67}, {"measurement": "Activity", "setting": "[10]", "result": 17, "unit": "%"}, {"measurement": "Activity", "setting": "Homo sapiens [11]", "result": 6, "unit": "%"}, {"measurement": "Activity", "setting": "[12]", "result": 2, "unit": "%"}, {"measurement": "Activity", "setting": "[13]", "result": 34, "unit": "%"}, {"measurement": "solubility", "setting": "[14]", "result": 299, "unit": "µg/mL"}, {"measurement": "Ratio", "setting": "[15]", "result": "3 to 5"}, {"measurement": "Activity", "setting": "[16]", "result": 3, "unit": "%"}, {"measurement": "pKd", "setting": "[17]", "result": 8.74}, {"measurement": "Activity", "setting": "[18]", "result": 33, "unit": "%"}, {"measurement": "Ratio IC50", "setting": "Homo sapiens [19]", "result": 140}, {"measurement": "Activity", "setting": "[20]", "result": 37, "unit": "%"}, {"measurement": "Ratio", "setting": "[21]", "result": "3 to 5"}]}]}
